Results: the RNAGym collection of RNA variant scans (doi:10.1126/science.aae0568)
Fewer inactive variants are shown than the library holds.

B1: tRNA (parent)
chain: GUUCCGUUGGCGUAAUGGUAACGCGUCUCCCUCCUAAGGAGAAGACUGCGGGUUCGAGUCCCGUACGGAACG

Variants of: B1
Assay: yeast fitness relative to wild type (ratio to wild type); higher = fitter; tRNA-Arg(CCU), competitive growth, 37 C, YPD
Procedure, shortened: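 Genotype frequency changes were the basis for Darwinian fitness relative to wild type. The frequencies came from 100-nucleotide paired-end sequencing of gene amplicons from the start population and each end population of pooled yeast strains with tRNA-Arg(CCU) gene variants at the native locus. Competition ran in YPD at 37°C for 24 hours in six replicates, genotypes needed ≥ 100 starting reads, and estimates < 0.5 were set to 0.5.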

Compared with GUUCCGUUGGCGUAAUGGUAACGCGUCUUCCUCCUAAGAAGAAGACUGCGGGUUCGAGUCCCGUACAGAACG, GUUCCGUUGGCGUAAUGGUAACGCGUCUCACUCCUAAGGAGAAGACUGCGGGUUCGCGUGCCGUACGGAACG is lower in yeast fitness: 0.565 for the first, ≤ 0.5 for the second.

First: GUUCCGUUGGCGUAAUGGUAACGCGUCUCAAUCCUAAGGAGAAGACUGUGGGUUGGAGUCCCGUACGGAACG
Second: GUUCCGUUGGCGUAAUGGUAACGCGUCUCACUCCUCAGGAGAAGACUGCGGGUUCGAGUCCCGUACGGAACG
The yeast fitness of the first is higher: 0.672 for the first, 0.579 for the second.

Going from GUUCCGUUGGCGUAAUGGUAACGCGUCUCACUCCUUAGGAGAAGACUGCGGGUUCGAGUCCCGUACGGAACG to GUUCCGUUGGCGUAAUGGUAACGCGUCUUCCUCCUAAGGAGAAGACUGCCGGUUCGAGUCCCGUACGGAGCG, the yeast fitness falls from 0.697 to ≤ 0.5.

Compared with GUUCCGUUGGCGUAAUGGUAACGCGUCUCACUCCUAAGGAGCAGACUGCGGGUUCGAGUCCCGUAAGGAACG, GUUCCGUUGGCGUAAUGGUAACGCGUCUCACUCCUAAGGAGAAGACUGCGGGUUCGAGUACAGUACGGAACG is lower in yeast fitness: 0.719 for the first, ≤ 0.5 for the second.

Going from GUUCCGUUGGCGUAAUGGUAACGCGUCUCACUCCCGAGGAGCAGACUGCGGGUUCGAGUUUCGUACGGAACG to GUUCCGUUGGCGUAAUGGUAACGCGUCUCACUCCUAAGGAGAAGACUGCGGGUUCGAGUCCUGUACGGAACG, the yeast fitness rises from ≤ 0.5 to 0.886.

Compared with GUUCCGUUGGCGUAAUGGUAACGCGUCUCACUCCUAAGGAGAAGAUUGCGGGUUUGAGUCCCGUACGGAACG, GUUCCGUUGGCGUAAUGGUAACGCGUCUCACUCCUAAGGAGAUGACUGCGGGUUCGAGUCUCGUACGGAACG is higher in yeast fitness: 0.573 for the first, 0.602 for the second.

GUUCCGUUGGCGUAAUGGUAACGCGUCUCACUCCUAAGGAGAAGACUGCGGGUUGGAGUCCCGUAUGGAACG and GUUCCGUUGGCGUAAUGGUAACGCGUCUCACUCCUAAGGAGUAGACUGCGGGUUGGAGUCCCGUACGGAACG cannot be ordered by yeast fitness: ≤ 0.5 for the first, ≤ 0.5 for the second.

Going from GUUCCGUUGGCGUAAUGGUAACGCGUCUCACUCCUAAGGAGAAGACUGCGGGUUCGACUCCCGUACGAAACG to GUUCCGUUGGCGUAAUGGUAACGCGUCUUCCUCCUAAGGAGAAGACUGCGGGAUCGAGUCCCGUACGGAACG, the yeast fitness rises from ≤ 0.5 to 0.625.

GUUCCGUUGGCGUAAUGGUAACGCGUCUCAAUCCUAAAGAGAAGACUGUGGAUUCGAGUCCCGUACGGAACG and GUUCCGUUGGCGUAAUGGUAACGCGUCUCACUCCUAAGGAGCAGACUGCGGGUUCGAAUCCCGUACGGAACG cannot be ordered by yeast fitness: ≤ 0.5 for the first, ≤ 0.5 for the second.

GUUCCGUUGGCGUAAUGGUAACGCGUCUCACUCCUUAGAAGAAGGCUGCGGGUUCGAGUCCCUUACGGAACG and GUUCCGUUGGCGUAAUGGUAACGCGUCUCACUACUAAGGAGAAGACUGCGGGUUCGUGUCCCGUACGGAACG cannot be ordered by yeast fitness: ≤ 0.5 for the first, ≤ 0.5 for the second.

First: GUUCCGUUGGCGUAAUGGUAACGCGUCUUCCGCCUAAGGAGAAGACUGCGGGUUCGAGUCCCGUACGGAACG
Second: GUUCCGUUGGCGUAAUGGUAACGCGUCUCACUCCUAAGGAGAAGACUGCCGGUUCGAGUCCCGUAUGGAACG
The yeast fitness of the first is higher: 0.686 for the first, ≤ 0.5 for the second.

Going from GUUCCGUUGGCGUAAUGGUAACGCGUCUCACUCCUAAGGAGAAGAAUGCGGGUUCGGGUACCGUACGGAACG to GUUCCGUUGGCGUAAUGGUAACGCGUCUCACUCCUAAGGCGAAGACUGCGGGUUCGAGUCCCGUACGGAACG, the yeast fitness rises from ≤ 0.5 to 0.712.

Going from GUUCCGUUGGCGUAAUGGUAACGCGUCUUCCUCCUAAGGAGAACACUGUGGGUUCGUGUCCCGUACGGUACG to GUUCCGUUGGCGUAAUGGUAACGCGUCUCACUCCUAAGGAGAAGACUGCGGGUUCGAGUACCGUACGGAACG, the yeast fitness rises from ≤ 0.5 to 0.619.

Going from GUUCCGUUGGCGUAAUGGUAACGCGUCUCACUCCUAAGGAGAAGUCUGCGGGUUUGAGUCCCGUACGGAACG to GUUCCGUUGGCGUAAUGGUAACGCGUCUCACUCCUAAGGAGAAGAAUGCGGGUUCGAGUCCCGUACGGAACG, the yeast fitness rises from 0.589 to 1.

First: GUUCCGUUGGCGUAAUGGUAACGCGUCUCACUCCUAAGGAGAAGACUGCGGGUUCGAGUUCCGUAUGGAACG
Second: GUUCCGUUGGCGUAAUGGUAACGCGUCUCACUCCUAAGGAGUAGACUGCGGGUUUGAGUCCCGUAAGGAACG
The yeast fitness of the first is lower: ≤ 0.5 for the first, 0.531 for the second.

First: GUUCCGUUGGCGUAAUGGUAACGCGUCUUCCUCCUAAGGAGAAGACUGCGGGUUCGAGUCCCGUACGCAACG
Second: GUUCCGUUGGCGUAAUGGUAACGCGUCUCACUCCUAAGGAGAAGACUGCGGGUUUGAGUCCCGUACGAAACG
The yeast fitness of the first is higher: 0.898 for the first, ≤ 0.5 for the second.

GUUCCGUUGGCGUAAUGGUAACGCGUCUUCCUCCAAAGGAGAAGACUGCGGGUUCGAGUCCCGUACGGACCG and GUUCCGUUGGCGUAAUGGUAACGCGUCUCAUUCCUAAGGUGAAGACUGCGGGUUCCAGUCCCGUACGGCACG cannot be ordered by yeast fitness: ≤ 0.5 for the first, ≤ 0.5 for the second.

GUUCCGUUGGCGUAAUGGUAACGCGUCUCACUGCUAAGGGGAAGACUGCGGGUUCGAGUCCCGUACGGAACG and GUUCCGUUGGCGUAAUGGUAACGCGUCUCACUCCUUACAAGAAGACUGCGGGUUCGAGUCCCGUAAGGAACG cannot be ordered by yeast fitness: ≤ 0.5 for the first, ≤ 0.5 for the second.

Compared with GUUCCGUUGGCGUAAUGGUAACGCGUCUCACUCCUAAGGAGAAGACUCCGGGUUCGAGUCUCGUACGGAACG, GUUCCGUUGGCGUAAUGGUAACGCGUCUUCCUCCUAAGGAGAAGACGGGGGGUUCGAGUCCCGUACGGAGCG is lower in yeast fitness: 0.631 for the first, ≤ 0.5 for the second.
